Assay results: ChEMBL document CHEMBL1138867, “Design, synthesis, potency, and cytoselectivity of anticancer agents derived by parallel synthesis from alpha-aminosuberic acid” (J Med Chem, 2006)
The source made the active and inactive calls. No cut-off for these calls is given here.

Experiments:
NFF = experiment: Antiproliferative activity against human NFF cells; assay type: functional, cell-based
Summary of the method: (§1)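 Cells cultured in RPMI 1640 with 10% heat-inactivated FCS, 3 mM HEPES, 5% CO2, 37 °C; NFF are primary neonatal foreskin fibroblasts. Cells were seeded at 5 × 10^3/well and left to adhere overnight. They were exposed to compound for 24 h, then the medium was replaced and cells grown a further 72 h. Survival was read by SRB staining at 564 nm, giving IC50.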

MM96L [1] = experiment: Antiproliferative activity against human MM96L cells; assay type: functional, cell-based; summary of the method: as §1
MM96L [2] = experiment: Effect on cell morphology in human MM96L cells at 3 ug/mL after 24 hrs; assay type: functional, cell-based
T47D = experiment: Antiproliferative activity against human T-47D cells; assay type: functional, cell-based; summary of the method: as §1
[3] = Antiproliferative activity against human H520 cells; assay type: functional, cell-based; settings: NCI-H520; summary of the method: as §1
A549 [4] = experiment: Induction of p21 expression in human A549 cells after 24 hrs; assay type: functional, cell-based
Summary of the method: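 A549 cells were treated 24 h with 0.05, 0.5 or 5 µg/mL compound or vehicle. Lysates were made by sonication in 1% SDS/20% glycerol/10 mM Tris pH 7.4 buffer, and protein was quantified by BCA. Then 30 µg was run on 15% SDS-PAGE and immunoblotted for p21WAF1/Cip1 (1:1000), with GAPD (1:10 000) as reference, using chemiluminescence detection.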

A549 (Homo sapiens) = experiment: Induction of p21 expression in human A549 cells
PC-3 = experiment: Antiproliferative activity against human PC3 cells; assay type: functional, cell-based; summary of the method: as §1
HOP-62 = experiment: Antiproliferative activity against human HOP62 cells; assay type: functional, cell-based; summary of the method: as §1
HT-29 = experiment: Antiproliferative activity against human HT29 cells; assay type: functional, cell-based; summary of the method: as §1
DU-145 = experiment: Antiproliferative activity against human DU145 cells; assay type: functional, cell-based; summary of the method: as §1
[5] = Antiproliferative activity against human JAM cells; assay type: functional, cell-based; summary of the method: as §1
SK-MEL-5 = experiment: Antiproliferative activity against human SK-Mel-5 cells; assay type: functional, cell-based; summary of the method: as §1
C180-13S = experiment: Antiproliferative activity against human C180-13S cells; assay type: functional, cell-based; summary of the method: as §1
COLO 205 = experiment: Antiproliferative activity against human Colo205 cells; assay type: functional, cell-based; summary of the method: as §1
SK-MEL-28 = experiment: Antiproliferative activity against human SK-Mel-28 cells; assay type: functional, cell-based; summary of the method: as §1
A549 [6] = experiment: Antiproliferative activity against human A549 cells; assay type: functional, cell-based; summary of the method: as §1
MCF7 = experiment: Antiproliferative activity against human MCF7 cells; assay type: functional, cell-based; summary of the method: as §1

Row | SMILES | IC50 (NFF) [nM] | IC50 (MM96L [1]) [nM] | further results
1 | CN(C)c1ccc(NC(=O)[C@H](CCCCCC(=O)NO)NC(=O)OCc2ccccc2)cc1 | 650 | 610 | –
2 | COc1ccc(CCNC(=O)C(CCCCCC(=O)NO)NC(=O)c2ccco2)cc1 (stereo not drawn) | 1300 | 970 | –
3 | O=C(CCCCC[C@H](NC(=O)OCc1ccccc1)C(=O)NCc1ccccc1)NO | 1520 | 1520 | –
4 | O=C(CCCCC[C@H](NC(=O)OCC1c2ccccc2-c2ccccc21)C(=O)NCc1ccccc1)NO | 5370 | 3200 | –
5 | O=C(CCCCC[C@H](NC(=O)c1ccc(Br)cc1)C(=O)NCc1ccncc1)NO | 5240 | 830 | –
6 | O=C(CCCCC[C@H](NC(=O)c1ccc(Br)cc1)C(=O)NCc1ccccc1)NO | 5860 | 1990 | –
7 | O=C(CCCCCC(NC(=O)c1cccnc1)C(=O)NCc1ccccc1)NO (stereo not drawn) | 24000 | 9500 | –
8 | O=C(CCCCC[C@H](NC(=O)CCCc1c[nH]c2ccccc12)C(=O)NCc1ccccc1)NO | 7030 | 1850 | –
9 | O=C(CCCCC[C@H](NC(=O)OCc1ccccc1)C(=O)NCc1ccncc1)NO | 23300 | 4320 | –
10 | O=C(CCCCC[C@H](NC(=O)OCc1ccccc1)C(=O)Nc1ccc(-c2ccccc2)cc1)NO | 2200 | 330 | –
11 | O=C(/C=C/c1c[nH]c2ccccc12)N[C@@H](CCCCCC(=O)NO)C(=O)NCc1ccccc1 | 10400 | 3240 | –
12 | CN(C)c1ccc(C(=O)N[C@@H](CCCCCC(=O)NO)C(=O)NCc2ccccc2)cc1 | 12000 | 1600 | Activity (MM96L [2]): Active
13 | O=C(CCCCC[C@H](NC(=O)c1ccc(C(F)(F)F)cc1)C(=O)NCc1ccccc1)NO | 1610 | 660 | –
14 | O=C(CCCCC[C@H](NC(=O)c1cc2ccccc2[nH]1)C(=O)Nc1cccc2cccnc12)NO | 337 | 21 | IC50 (T47D): 19 nM; IC50 [3]: 26 nM; Activity (A549 [4]): Active; Activity (A549 (Homo sapiens)): Active; IC50 (PC-3): 148 nM; IC50 (HOP-62): 63 nM; IC50 (HT-29): 79 nM; IC50 (DU-145): 22 nM; IC50 [5]: 48 nM; IC50 (SK-MEL-5): 18 nM; IC50 (C180-13S): 20 nM; IC50 (COLO 205): 102 nM; IC50 (SK-MEL-28): 33 nM; IC50 (A549 [6]): 69 nM; IC50 (MCF7): 19 nM
15 | O=C(CCCCCC(NC(=O)c1ccc([N+](=O)[O-])cc1)C(=O)NCc1ccccc1)NO (stereo not drawn) | 9000 | 6000 | –
16 | O=C(CCCCC[C@H](NC(=O)c1ccc(Br)cc1)C(=O)Nc1ccc(-c2ccccc2)cc1)NO | 190 | 70 | IC50 (T47D): 197 nM; IC50 [3]: 117 nM; IC50 (PC-3): 531 nM; IC50 (HOP-62): 261 nM; IC50 (HT-29): 307 nM; IC50 (DU-145): 149 nM; IC50 [5]: 182 nM; IC50 (SK-MEL-5): 102 nM; IC50 (C180-13S): 158 nM; IC50 (COLO 205): 272 nM; IC50 (SK-MEL-28): 168 nM; IC50 (A549 [6]): 335 nM; IC50 (MCF7): 149 nM
17 | O=C(CCCCC[C@H](NC(=O)c1cc2ccccc2[nH]1)C(=O)NC1(Cc2ccccc2)CCCC1)NO | 1600 | 900 | –
18 | O=C(/C=C/c1ccccc1)N[C@@H](CCCCCC(=O)NO)C(=O)Nc1cccc2cccnc12 | 1240 | 21 | IC50 (T47D): 20 nM; IC50 [3]: 27 nM; IC50 (PC-3): 109 nM; IC50 (HOP-62): 65 nM; IC50 (HT-29): 99 nM; IC50 (DU-145): 30 nM; IC50 [5]: 49 nM; IC50 (SK-MEL-5): 29 nM; IC50 (C180-13S): 28 nM; IC50 (COLO 205): 141 nM; IC50 (SK-MEL-28): 37 nM; IC50 (A549 [6]): 73 nM; IC50 (MCF7): 17 nM
19 | O=C(CCCCC[C@H](NC(=O)c1cc2c(Br)cccc2[nH]1)C(=O)NCc1ccccc1)NO | 1940 | 490 | –
20 | CN(C)c1ccc(C(=O)N[C@@H](CCCCCC(=O)NO)C(=O)Nc2cccc3cccnc23)cc1 | 570 | 20 | IC50 (T47D): 45 nM; IC50 [3]: 63 nM; IC50 (PC-3): 220 nM; IC50 (HOP-62): 137 nM; IC50 (HT-29): 178 nM; IC50 (DU-145): 61 nM; IC50 [5]: 85 nM; IC50 (SK-MEL-5): 32 nM; IC50 (C180-13S): 65 nM; IC50 (COLO 205): 223 nM; IC50 (SK-MEL-28): 73 nM; IC50 (A549 [6]): 148 nM; IC50 (MCF7): 35 nM
21 | CC(C)COC(=O)N[C@@H](CCCCCC(=O)NO)C(=O)Nc1cccc2cccnc12 | 81 | 23 | IC50 (T47D): 198 nM; IC50 [3]: 129 nM; IC50 (PC-3): 651 nM; IC50 (HOP-62): 267 nM; IC50 (HT-29): 360 nM; IC50 (DU-145): 130 nM; IC50 [5]: 221 nM; IC50 (SK-MEL-5): 100 nM; IC50 (C180-13S): 149 nM; IC50 (COLO 205): 395 nM; IC50 (SK-MEL-28): 170 nM; IC50 (A549 [6]): 291 nM; IC50 (MCF7): 138 nM

Row | SMILES | IC50 (NFF) [nM] | IC50 (MM96L [1]) [nM] | further results
22 | O=C(CCCCCC(NC(=O)c1ccco1)C(=O)NCc1ccccc1)NO (stereo not drawn) | 4600 | 200 | –
23 | O=C(CCCCC[C@H](NC(=O)Cc1c[nH]c2ccccc12)C(=O)NCc1ccccc1)NO | > 2200 | 330 | –
24 | O=C(CCCCC[C@H](NC(=O)c1ccc(Br)cc1)C(=O)NCc1ccccn1)NO | 2090 | 1150 | –
25 | O=C(CCCCC[C@H](NC(=O)c1cc2ccccc2[nH]1)C(=O)NCc1ccccc1)NO | 1260 | 250 | –
26 | O=C(CCCCC[C@H](NC(=O)c1cccs1)C(=O)NCc1ccccc1)NO | 5200 | 890 | –
27 | CN(C)c1ccc(NC(=O)[C@H](CCCCCC(=O)NO)NC(=O)c2ccc(C(F)(F)F)cc2)cc1 | 400 | 220 | –
28 | O=C(CCCCC[C@H](NC(=O)OCc1ccccc1)C(=O)NC1CCCc2ccccc21)NO (stereo partly drawn) | 1700 | 1700 | –
29 | CN(C)c1ccc(NC(=O)[C@H](CCCCCC(=O)NO)NC(=O)/C=C/c2ccccc2)cc1 | 240 | 160 | –
30 | O=C(CCCCC[C@H](NC(=O)OCc1ccccc1)C(=O)Nc1cccc2cccnc12)NO | 452 | 43 | IC50 (T47D): 93 nM; IC50 [3]: 118 nM; IC50 (PC-3): 528 nM; IC50 (HOP-62): 226 nM; IC50 (HT-29): 334 nM; IC50 (DU-145): 131 nM; IC50 [5]: 194 nM; IC50 (SK-MEL-5): 70 nM; IC50 (C180-13S): 124 nM; IC50 (COLO 205): 122 nM; IC50 (SK-MEL-28): 146 nM; IC50 (A549 [6]): 248 nM; IC50 (MCF7): 122 nM
31 | O=C(CCCCC[C@H](NC(=O)c1ccc(C(F)(F)F)cc1)C(=O)Nc1cccc2cccnc12)NO | 696 | 258 | –
32 | CC(C)CCNC(=O)C(CCCCCC(=O)NO)NC(=O)c1ccco1 (stereo not drawn) | 4400 | 1500 | –
33 | CN(C)c1ccc(C(=O)NC(CCCCCC(=O)NO)C(=O)NC2CCCc3ccccc32)cc1 (stereo not drawn) | 1810 | 300 | –
34 | CC(C)CCNC(=O)C(CCCCCC(=O)NO)NC(=O)c1cccnc1 (stereo not drawn) | 12000 | 9000 | –
35 | O=C(CCCCC[C@H](NC(=O)Cc1ccc(-c2ccccc2)cc1)C(=O)NCc1ccccc1)NO | 5130 | 2360 | –
36 | O=C(CCCCC[C@H](NC(=O)c1cc2c(O)cccc2[nH]1)C(=O)NCc1ccccc1)NO | 2210 | 330 | –
37 | O=C(CCCCC[C@H](NC(=O)C12CC3CC(CC(C3)C1)C2)C(=O)NCc1ccccc1)NO | 7130 | 3950 | –
38 | CN(C)c1ccc(C(=O)N[C@H](CCCCCC(=O)NO)C(=O)NCc2ccccc2)cc1 | 1000 | 160 | –
39 | CN(C)c1ccc(C(=O)N[C@@H](CCCCCC(=O)NO)C(=O)NCc2ccccn2)cc1 | 33000 | 3600 | –
40 | O=C(/C=C/c1ccccc1)N[C@@H](CCCCCC(=O)NO)C(=O)NCc1ccccc1 | 4010 | 460 | –
41 | CN(C)c1ccc(C(=O)N[C@@H](CCCCCC(=O)NO)C(=O)NC2(Cc3ccccc3)CCCC2)cc1 | 3000 | 900 | –
